What was measured:
[1] = Inhibition of ConA-induced proliferation of BALB/c mouse splenocyte at 10 uM incubated for 48 hrs by CCK-8 assay relative to control; assay type: functional
Outline: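 Male BALB/c mouse splenocytes (6–8 weeks; red cells lysed with 0.84% NH4Cl), 5 × 10^5 cells/well in RPMI-1640 with 10% FBS and pen/strep, were stimulated with 5 μg/mL Con A with or without 10 μM compound for 48 h at 37 °C, 5% CO2. CCK-8 was added for 3 h and OD450 read. Inhibition was calculated against Con A-only wells; means ± SEM, ≥3 independent experiments.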

[2] = Inhibition of ConA-induced IL-4 secretion in BALB/c mouse splenocyte at 10 uM incubated for 48 hrs by ELISA relative to control; assay type: functional
Outline: (§1)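 Male BALB/c splenocytes, 5 × 10^5 cells/well, were treated with Con A (5 μg/mL) plus compound at 5 or 10 μM for 48 h at 37 °C, 5% CO2. Plates were spun at 4 °C, 1500 rpm, 5 min. Cell-free supernatant IFN-γ or IL-4 was measured by capture-antibody ELISA. Inhibition was calculated against Con A-only wells; means ± SEM, ≥3 independent experiments.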

[3] = Cytotoxicity against human Jurkat cells assessed as reduction in cell viability incubated for 48 hrs by CCK-8 assay; assay type: toxicity, cell-based
Outline: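 Human Jurkat T-leukemia cells in RPMI-1640 with 10% FBS and pen/strep, 2.5 × 10^4 cells/well, were exposed to serially diluted compound at 37 °C for 48 h. Viability was read by CCK-8 (3 h, OD450). IC50 is the concentration reducing viability to 50%.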

[4] = Inhibition of ConA-induced proliferation of BALB/c mouse splenocyte incubated for 48 hrs by CCK-8 assay relative to control; assay type: functional, cell-based
Outline: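 IC50 was measured only for compounds giving over 50% inhibition at 10 μM. Con A (5 μg/mL)-stimulated male BALB/c splenocytes, 5 × 10^5 cells/well in RPMI-1640/10% FBS, were cultured 48 h at 37 °C, 5% CO2. Read-out was CCK-8, 3 h incubation, OD450. IC50 came from at least three independent tests.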

[5] = Inhibition of ConA-induced IFN-gamma secretion in BALB/c mouse splenocyte at 10 uM incubated for 48 hrs by ELISA relative to control; assay type: functional; outline: as §1
[6] = Selectivity index, ratio of IC50 for cytotoxicity against human Jurkat cells to IC50 for inhibition of ConA-induced proliferation of BALB/c mouse splenocyte; assay type: toxicity, cell-based; conditions: mouse (splenocytes), ConA-stimulated mouse splenocytes, read-out: Ratio IC50
Outline: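 Ratio of Jurkat IC50 to splenocyte IC50. Jurkat: 2.5 × 10^4 cells/well, serial dilutions, 48 h, 37 °C, CCK-8 viability. Splenocytes: BALB/c cells, 5 × 10^5/well, with 5 μg/mL Con A, 48 h, 37 °C, 5% CO2, CCK-8 read at OD450.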

[7] = Inhibition of ConA-induced proliferation of BALB/c mouse splenocyte at 1 uM incubated for 48 hrs by CCK-8 assay relative to control; assay type: functional
Outline: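 Positive-control condition: cyclosporine A at 1 μM in the same Con A (5 μg/mL)-stimulated BALB/c splenocyte culture, 5 × 10^5 cells/well, 48 h at 37 °C, 5% CO2. Proliferation was read by CCK-8 (3 h, OD450) against Con A-only wells.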

Row | Compound | inhibition at 10 µM [1] [%] | inhibition at 10 µM [2] [%] | IC50 at 48 h [3] [µM] | IC50 [4] [µM] | inhibition at 10 µM [5] [%] | selectivity ratio [6] | inhibition at 1 µM [7] [%]
1 | CCCCCOc1cc2c(c(OCCCCC)c1OC)[C@@H]1O[C@H](CO)[C@@H](O)[C@H](O)[C@H]1OC2=O | 5.4 |  |  |  |  |  | 
2 | CCCCCCCOc1cc2c(c(OCCCCCCC)c1OC)[C@@H]1O[C@H](CO)[C@@H](O)[C@H](O)[C@H]1OC2=O | 99 | 98.6 | 4.18 | 7.21 | 102 |  | 
3 | CCCCOc1cc2c(c(OCCCC)c1OC)[C@@H]1O[C@H](CO)[C@@H](O)[C@H](O)[C@H]1OC2=O | -9.27 |  |  |  |  |  | 
4 | CCCCCCCCOc1cc2c(c(OCCCCCCCC)c1OC)[C@@H]1O[C@H](CO)[C@@H](O)[C@H](O)[C@H]1OC2=O | -21.5 |  |  |  |  |  | 
5 | COc1c(OCc2ccccc2)cc2c(c1OCc1ccccc1)[C@@H]1O[C@H](CO)[C@@H](O)[C@H](O)[C@H]1OC2=O | -5.95 |  |  |  |  |  | 
6 | CCCCCCCCCCOc1cc2c(c(OCCCCCCCCCC)c1OC)[C@@H]1O[C@H](CO)[C@@H](O)[C@H](O)[C@H]1OC2=O | 15.4 |  |  |  |  |  | 
7 | COc1c(OCc2ccccc2)cc2c(c1OCc1ccccc1)[C@@H]1O[C@@H]3CO[C@@H](c4ccccc4)O[C@H]3[C@H](NS(C)(=O)=O)[C@H]1OC2=O | 84.9 | 67.5 | 33.1 | 5.39 | 71.1 | 6 | 
8 | COc1c(OCc2ccccc2)cc2c(c1OCc1ccccc1)[C@@H]1O[C@@H]3CO[C@@H](c4ccccc4)O[C@H]3[C@H](N)[C@H]1OC2=O | 72.6 | 8.7 | 39.3 | 8.19 | 48.4 |  | 
9 | COc1c(OCc2ccccc2)cc2c(c1OCc1ccccc1)[C@@H]1O[C@@H]3CO[C@@H](c4ccccc4)O[C@H]3[C@@H](O)[C@H]1OC2=O | 11.2 |  |  |  |  |  | 
10 | COc1c(OCc2ccccc2)cc2c(c1OCc1ccccc1)[C@@H]1O[C@@H]3CO[C@@H](c4ccccc4)O[C@H]3[C@@H](OS(=O)(=O)C(F)(F)F)[C@H]1OC2=O | 75.9 | 63.1 | 44.2 | 8.05 | 68.6 |  | 
11 | CCCCCCCOc1cc2c(c(OCCCCCCC)c1OC)[C@@H]1O[C@H](CO)[C@@H](OCc3ccccc3)[C@H](O)[C@H]1OC2=O | 69.8 | 51.4 | 16.1 | 10.6 | 51.3 |  | 
12 | CCCCCCCOc1cc2c(c(OCCCCCCC)c1OC)[C@@H]1O[C@H](COCc3ccccc3)[C@@H](O)[C@H](O)[C@H]1OC2=O | 99.4 | 95.9 | 10.1 | 7.66 | 99.6 |  | 
13 | CCCCCCCOc1cc2c(c(OCCCCCCC)c1OC)[C@@H]1O[C@@H]3CO[C@@H](c4ccccc4)O[C@H]3[C@H](O)[C@H]1OC2=O | -6.83 |  |  |  |  |  | 
14 | CCCCCCOc1cc2c(c(OCCCCCC)c1OC)[C@@H]1O[C@H](CO)[C@@H](O)[C@H](O)[C@H]1OC2=O | 98.1 | 61.9 | 5.21 | 8.16 | 67.4 |  | 
15 | COc1c(OCc2ccccc2)cc2c(c1OCc1ccccc1)[C@@H]1O[C@@H]3CO[C@@H](c4ccccc4)O[C@H]3[C@H](OS(=O)(=O)C(F)(F)F)[C@H]1OC2=O | -1.62 |  |  |  |  |  | 
16 | COc1c(OCc2ccccc2)cc2c(c1OCc1ccccc1)[C@@H]1O[C@@H]3CO[C@@H](c4ccccc4)O[C@H]3[C@H](N=[N+]=[N-])[C@H]1OC2=O | -2.26 |  |  |  |  |  | 
17 | COc1c(O)cc2c(c1O)[C@@H]1O[C@@H]3CO[C@@H](c4ccccc4)O[C@H]3[C@H](O)[C@H]1OC2=O | -3.78 |  |  |  |  |  | 
18 | COc1c(OCc2ccccc2)cc2c(c1OCc1ccccc1)[C@@H]1O[C@@H]3CO[C@@H](c4ccccc4)O[C@H]3[C@H](O)[C@H]1OC2=O | 91.4 | 76.9 | 21 | 3.52 | 71 | 5.96 | 
19 | COc1c(O)cc2c(c1O)[C@@H]1O[C@H](CO)[C@@H](O)[C@H](O)[C@H]1OC2=O [BERGENIN] | 11.7 | 18.3 |  |  | -6.2 |  | 
20 | C[C@H]1C[C@H]2[C@@H]3CCC4=CC(=O)C=C[C@]4(C)[C@@]3(F)[C@@H](O)C[C@]2(C)[C@@]1(O)C(=O)CO [BETAMETHASONE] | 89.6 | 96.9 |  |  | 99.3 |  | 
21 | C/C=C/C[C@@H](C)[C@@H](O)[C@H]1C(=O)N[C@@H](CC)C(=O)N(C)CC(=O)N(C)[C@@H](CC(C)C)C(=O)N[C@@H](C(C)C)C(=O)N(C)[C@@H](CC(C)C)C(=O)N[C@@H](C)C(=O)N[C@H](C)C(=O)N(C)[C@@H](CC(C)C)C(=O)N(C)[C@@H](CC(C)C)C(=O)N(C)[C@@H](C(C)C)C(=O)N1C [CYCLOSPORINE] |  |  |  |  |  |  | 93.5

Source: ChEMBL document CHEMBL5107945, “Synthesis and biological evaluation of bergenin derivatives as new immunosuppressants” (RSC Med Chem, 2021)
